Experimental data published in ChEMBL document CHEMBL3112391, “Ethoxysanguinarine Induces Inhibitory Effects and Downregulates CIP2A in Lung Cancer Cells” (ACS Med Chem Lett, 2014).
Calls of active or inactive are those of the source.

What was measured:
[1] = target: Protein CIP2A (Homo sapiens) (UniProt Q8TCG1); assay: Inhibition of CIP2A in human A549 cells assessed as potentiation of cisplatin-induced PARP cleavage at 3.5 uM after 24 hrs by Western blot analysis; assay type: cell-based
Outline: (§1)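 Cells cultured 24 h with test agent and/or cisplatin; lysates immunoblotted for PARP cleavage.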

[2] = target: Protein CIP2A (Homo sapiens) (UniProt Q8TCG1); assay: Inhibition of CIP2A in human NCI-H1975 cells assessed as potentiation of cisplatin-induced PARP cleavage at 1 uM after 24 hrs by Western blot analysis; assay type: cell-based; outline: as §1
[3] = target: Protein CIP2A (Homo sapiens) (UniProt Q8TCG1); assay: Inhibition of CIP2A in human A549 cells assessed as potentiation of cisplatin-induced cell growth inhibition at 3.5 uM after 24 hrs by MTT assay; assay type: cell-based
Outline: (§2)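 Cells treated 24 h with test agent, cisplatin or both (H1975: 1 μM with 10 μM cisplatin; A549: 3.5 μM with 20 μM cisplatin); viability by MTT.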

[4] = target: Protein CIP2A (Homo sapiens) (UniProt Q8TCG1); assay: Inhibition of CIP2A in human NCI-H1975 cells assessed as potentiation of cisplatin-induced cell growth inhibition at 1 uM after 24 hrs by MTT assay; assay type: cell-based; outline: as §2
[5] = tested on: A549; assay: Cytotoxicity against human A549 cells assessed as growth inhibition at 5 uM after 24 hrs by MTT assay in presence of pan-caspase inhibitor z-VAD.fmk; assay type: functional, cell-based
Outline: (§3)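 Cells pretreated 1 h with z-VAD-fmk (20 μM), then exposed for 24 h (H1975 at 1.5 μM, A549 at 5 μM); viability by MTT.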

[6] = tested on: NCI-H1975; assay: Cytotoxicity against human NCI-H1975 cells assessed as growth inhibition at 1.5 uM after 24 hrs by MTT assay in presence of pan-caspase inhibitor z-VAD.fmk; assay type: functional, cell-based; outline: as §3
[7] = tested on: A549; assay: Induction of apoptosis in human A549 cells assessed as PARP cleavage at 5 uM after 24 hrs by Western blot analysis in presence of pan-caspase inhibitor z-VAD.fmk; assay type: functional, cell-based
Outline: (§4)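 Cells pretreated 1 h with z-VAD-fmk (20 μM), then exposed for 24 h (H1975 at 1.5 μM, A549 at 5 μM); lysates immunoblotted for PARP and its cleavage fragment.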

[8] = tested on: NCI-H1975; assay: Induction of apoptosis in human NCI-H1975 cells assessed as PARP cleavage at 1.5 uM after 24 hrs by Western blot analysis in presence of pan-caspase inhibitor z-VAD.fmk; assay type: functional, cell-based; outline: as §4
[9] = tested on: A549; assay: Induction of apoptosis in human A549 cells assessed as decrease in pro-caspase-9 protein expression at 1 to 10 uM after 24 hrs by Western blot analysis; assay type: functional, cell-based
Outline: (§5)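 H1975 or A549 cells treated 24 h at various concentrations; lysates immunoblotted for apoptosis markers (PARP, caspases).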

[10] = tested on: A549; assay: Induction of apoptosis in human A549 cells assessed as decrease in pro-caspase-8 protein expression at 1 to 10 uM after 24 hrs by Western blot analysis; assay type: functional, cell-based; outline: as §5
[11] = tested on: A549; assay: Induction of apoptosis in human A549 cells assessed as PARP cleavage at 1 to 10 uM after 24 hrs by Western blot analysis; assay type: functional, cell-based; outline: as §5
[12] = tested on: NCI-H1975; assay: Induction of apoptosis in human NCI-H1975 cells assessed as decrease in pro-caspase-9 protein expression at 1 to 2.5 uM after 24 hrs by Western blot analysis; assay type: functional, cell-based; outline: as §5
[13] = tested on: NCI-H1975; assay: Induction of apoptosis in human NCI-H1975 cells assessed as decrease in pro-caspase-8 protein expression at 1 to 2.5 uM after 24 hrs by Western blot analysis; assay type: functional, cell-based; outline: as §5
[14] = tested on: NCI-H1975; assay: Induction of apoptosis in human NCI-H1975 cells assessed as PARP cleavage at 1 to 2.5 uM after 24 hrs by Western blot analysis; assay type: functional, cell-based; outline: as §5
[15] = tested on: A549; assay: Induction of apoptosis in human A549 cells at 2.5 to 10 uM after 24 hrs by annexin V/propidium iodide staining-based flow cytometric analysis; assay type: functional, cell-based
Outline: (§6)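 H1975 or A549 cells treated 24 h at various concentrations; apoptosis scored by annexin V/propidium iodide staining and flow cytometry.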

[16] = tested on: NCI-H1975; assay: Induction of apoptosis in human NCI-H1975 cells at 0.5 to 2.5 uM after 24 hrs by annexin V/propidium iodide staining-based flow cytometric analysis; assay type: functional, cell-based; outline: as §6
[17] = Cytotoxicity against human 95-D cells assessed as growth inhibition after 48 hrs by MTT assay; assay type: functional, cell-based
Outline: (§7)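 Lung cancer cell lines (adenocarcinoma, squamous and large cell lines) exposed to 0.5−10 μM for 48 h; viability read by MTT; IC50 taken from the dose–response.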

[18] = Cytotoxicity against human L78 cells assessed as growth inhibition after 48 hrs by MTT assay; assay type: functional, cell-based; conditions: L78, 48 h; outline: as §7
[19] = Cytotoxicity against human GLC82 cells assessed as growth inhibition after 48 hrs by MTT assay; assay type: functional, cell-based; conditions: GLC82, 48 h; outline: as §7
[20] = Cytotoxicity against human SPC-A1 cells assessed as growth inhibition after 48 hrs by MTT assay; assay type: functional, cell-based; conditions: SPCA1, 48 h; outline: as §7
[21] = tested on: NCI-H460; assay: Cytotoxicity against human NCI-H460 cells assessed as growth inhibition after 48 hrs by MTT assay; assay type: functional, cell-based; conditions: NCI-H460, 48 h; outline: as §7
[22] = tested on: A549; assay: Cytotoxicity against human A549 cells assessed as growth inhibition after 48 hrs by MTT assay; assay type: functional, cell-based; conditions: A549, 48 h; outline: as §7
[23] = tested on: NCI-H1975; assay: Cytotoxicity against human NCI-H1975 cells assessed as growth inhibition after 48 hrs by MTT assay; assay type: functional, cell-based; conditions: NCI-H1975, 48 h; outline: as §7
[24] = tested on: A549; assay: Cytotoxicity against human A549 cells assessed as growth inhibition at 5 uM after 24 hrs by MTT assay in presence of PP2A inhibitor okadaic acid; assay type: functional, cell-based
Outline: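 A549 cells pretreated 2 h with okadaic acid (25 nM), then 5 μM test agent for 24 h; viability by MTT.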

[25] = target: Protein CIP2A (Homo sapiens) (UniProt Q8TCG1); assay: Inhibition of CIP2A in human A549 cells assessed as induction of PP2A activity at 5 uM after 4 to 8 hrs by Western blot analysis; assay type: cell-based
Outline: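 A549 cells exposed to 5 μM over a time course, lysed, and PP2A activity measured in the lysates.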

[26] = target: Protein CIP2A (Homo sapiens) (UniProt Q8TCG1); assay: Inhibition of CIP2A in human A549 cells assessed as downregulation of p-AKT protein expression at 1 to 10 uM after 24 hrs by Western blot analysis; assay type: cell-based
Outline: (§8)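 H1975 or A549 cells incubated 24 h across a concentration series; whole-cell lysates immunoblotted for CIP2A, c-Myc, pAKT and total AKT.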

[27] = target: Protein CIP2A (Homo sapiens) (UniProt Q8TCG1); assay: Inhibition of CIP2A in human A549 cells assessed as downregulation of c-Myc protein expression at 1 to 10 uM after 24 hrs by Western blot analysis; assay type: cell-based; outline: as §8
[28] = target: Protein CIP2A (Homo sapiens) (UniProt Q8TCG1); assay: Inhibition of CIP2A in human NCI-H1975 cells assessed as downregulation of p-AKT protein expression at 1 to 2.5 uM after 24 hrs by Western blot analysis; assay type: cell-based; outline: as §8
[29] = target: Protein CIP2A (Homo sapiens) (UniProt Q8TCG1); assay: Inhibition of CIP2A in human NCI-H1975 cells assessed as downregulation of c-Myc protein expression at 1 to 2.5 uM after 24 hrs by Western blot analysis; assay type: cell-based; outline: as §8
[30] = tested on: NCI-H1975; assay: Downregulation of CIP2A protein expression in human NCI-H1975 cells at 1 to 2 uM after 24 hrs by Western blot analysis; assay type: functional, cell-based; outline: as §8
[31] = tested on: A549; assay: Downregulation of CIP2A protein expression in human A549 cells at 3.5 to 10 uM after 24 hrs by Western blot analysis; assay type: functional, cell-based; outline: as §8
[32] = tested on: A549; assay: Downregulation of CIP2A protein expression in human A549 cells at 5 uM by Western blot analysis; assay type: functional, cell-based; conditions: TDE = time-dependent effect
Outline: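 A549 cells treated with 5 μM over a time course; lysates immunoblotted for CIP2A.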

[33] = tested on: A549; assay: Downregulation of CIP2A mRNA expression in human A549 cells at 1 to 10 uM after 24 hrs by RT-PCR analysis; assay type: functional, cell-based
Outline: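 CIP2A transcript measured by real-time quantitative RT-PCR after 24 h treatment.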

[34] = target: Protein CIP2A (Homo sapiens) (UniProt Q8TCG1); assay: Induction of CIP2A proteolysis in human A549 cells at 5 uM after 4 hrs in presence of protein synthesis inhibitor cycloheximide; assay type: cell-based
Outline: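 A549 cells given 100 μg/mL cycloheximide with or without 5 μM test agent over a time course; whole-cell lysates probed for CIP2A.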

[35] = target: Protein CIP2A (Homo sapiens) (UniProt Q8TCG1); assay: Induction of FLAG-tagged CIP2A (unknown origin) proteolysis transfected in human A549 cells after 4 to 12 hrs; assay type: cell-based
Outline: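 A549 cells transfected 24 h with Flag-CIP2A, then treated over a time course; whole-cell lysates probed with anti-Flag.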

[36] = tested on: A549; assay: Downregulation of CIP2A mRNA expression in human A549 cells after 24 hrs by RT-PCR analysis; assay type: functional, cell-based
Outline: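 Cells exposed to ESG for 24 h. CIP2A transcript level was measured by real-time quantitative RT-PCR.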

[37] = tested on: A549; assay: Downregulation of CIP2A protein expression in human A549 cells after 24 hrs by Western blot analysis; assay type: functional, cell-based
Outline: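 A549 cells were incubated with ESG at a series of concentrations, including 3.5 and 10 μM, for 24 h. Cell lysates were immunoblotted for CIP2A.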

[38] = tested on: NCI-H1975; assay: Downregulation of CIP2A protein expression in human NCI-H1975 cells after 24 hrs by Western blot analysis; assay type: functional, cell-based
Outline: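 H1975 cells were incubated with ESG at a series of concentrations, including 1 and 2 μM, for 24 h. Cell lysates were Western blotted with anti-CIP2A antibody.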

CCOC1c2c(ccc3c2OCO3)-c2ccc3cc4c(cc3c2N1C)OCO4 (stereo not given)
inactive: growth inhibition (GI) [5] | growth inhibition (GI) [6] | Activity [7] | Activity [8] | growth inhibition (GI) [24]
2000 nM: IC50 [17]
1560 nM: IC50 [21]
2740 nM: IC50 [22]
active: inhibition [1] | inhibition [2] | inhibition [3] | inhibition [4] | Activity [9] | Activity [10] | Activity [11] | Activity [12] | Activity [13] | Activity [14] | Activity [15] | Activity [16] | inhibition [25] | inhibition [26] | inhibition [27] | inhibition [28] | inhibition [29] | Activity [30] | Activity [31] | Activity [32] tde | Activity [33] | Activity [34] | Activity [35]
1100 nM: IC50 [20]
1000 nM: IC50 [18]
1290 nM: IC50 [23]
1300 nM: IC50 [19]

C=C1C(=O)[C@]23[C@H](O)[C@H]1CC[C@H]2[C@@]12CO[C@@]3(O)C[C@@H]1C(C)(C)CC[C@@H]2OC(C)=O [RABDOCOETSIN B]
active: Activity [36] | Activity [37] | Activity [38]
14200 nM: IC50 [22]
10300 nM: IC50 [23]
